Test results reported in ChEMBL document CHEMBL3352526, “4-Quinolone-3-carboxylic acids as cell-permeable inhibitors of protein tyrosine phosphatase 1B” (Bioorg Med Chem, 2014).
Activity calls are given as the source filed them. No cut-off for these calls is given here.

Columns and labels:
[1] = target: T1, Tyrosine-protein phosphatase non-receptor type 1 (Homo sapiens, UniProt P18031); experiment: Inhibition of PTP1B (unknown origin) using pNPP as substrate by colorimetric assay
T1 sequence (P18031 whole entry): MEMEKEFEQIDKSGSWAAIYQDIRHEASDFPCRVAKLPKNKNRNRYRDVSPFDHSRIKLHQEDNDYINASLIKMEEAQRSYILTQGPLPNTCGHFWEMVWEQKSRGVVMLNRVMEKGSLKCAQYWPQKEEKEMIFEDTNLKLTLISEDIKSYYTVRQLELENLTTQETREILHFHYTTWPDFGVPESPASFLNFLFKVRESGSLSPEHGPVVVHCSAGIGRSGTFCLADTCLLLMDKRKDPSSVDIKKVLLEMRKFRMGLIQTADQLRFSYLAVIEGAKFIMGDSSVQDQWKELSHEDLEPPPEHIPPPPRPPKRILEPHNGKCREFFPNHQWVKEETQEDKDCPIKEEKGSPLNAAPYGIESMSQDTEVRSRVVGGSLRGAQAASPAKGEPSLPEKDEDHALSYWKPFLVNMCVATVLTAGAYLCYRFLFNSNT
In short: (§1)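 GST-PTP1B or GST-TCPTP at 30 nmol/L, 2 mmol/L pNPP, 50 mmol/L MOPS pH 6.5, 2% DMSO, compounds serially diluted from DMSO. Hydrolysis followed continuously at 405 nm for 3 min at 30 °C. IC50 from nonlinear fit of % inhibition vs concentration with Hill coefficient; means ± SD of three replications.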

[2] = target: T2, Tyrosine-protein phosphatase non-receptor type 1 (Homo sapiens) (UniProt P18031); experiment: Inhibition of PTP1B (unknown origin) using pNPP as substrate at 20 ug/ml by colorimetric assay
T2 sequence (whole entry): T1 sequence (P18031 whole entry)

[3] = target: T3, Receptor-type tyrosine-protein phosphatase F (Homo sapiens, UniProt P10586); experiment: Inhibition of LAR (unknown origin) using 3-o-methylfluorescein phosphatase substrate by colorimetric assay
In short: (§2)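 SHP1, SHP2 or LAR recombinant enzyme at 20 nmol/L with 10 µmol/L OMFP in 50 mmol/L MOPS pH 6.5, 2 mmol/L DTT, 1 mmol/L EDTA, 2% DMSO, 30 °C. Fluorescent product read at ex 485/em 530 nm; initial rate from the early linear part of the kinetic curve.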

[4] = target: T4, Tyrosine-protein phosphatase non-receptor type 6 (Homo sapiens, UniProt P29350); experiment: Inhibition of SHP1 (unknown origin) using 3-o-methylfluorescein phosphatase substrate at 20 ug/ml by colorimetric assay
[5] = target: T5, Tyrosine-protein phosphatase non-receptor type 2 (Homo sapiens, UniProt P17706); experiment: Inhibition of TCPTP (unknown origin) using pNPP as substrate by colorimetric assay; in short: as §1
T5 sequence (P17706 whole entry): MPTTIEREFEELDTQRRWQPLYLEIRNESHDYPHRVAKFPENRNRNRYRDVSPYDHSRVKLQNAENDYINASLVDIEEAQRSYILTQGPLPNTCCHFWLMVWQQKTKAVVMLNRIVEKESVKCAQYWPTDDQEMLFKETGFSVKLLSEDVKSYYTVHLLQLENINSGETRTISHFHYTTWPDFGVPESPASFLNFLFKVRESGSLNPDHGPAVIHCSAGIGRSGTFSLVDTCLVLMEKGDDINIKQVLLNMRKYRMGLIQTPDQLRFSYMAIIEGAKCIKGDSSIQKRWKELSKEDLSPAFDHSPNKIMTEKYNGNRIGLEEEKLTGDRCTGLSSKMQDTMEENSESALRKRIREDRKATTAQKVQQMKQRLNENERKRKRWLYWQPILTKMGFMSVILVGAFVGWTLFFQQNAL

[6] = target: T3, Receptor-type tyrosine-protein phosphatase F; experiment: Inhibition of LAR (unknown origin) using 3-o-methylfluorescein phosphatase substrate at 20 ug/ml by colorimetric assay
[7] = target: T6, Tyrosine-protein phosphatase non-receptor type 11 (Homo sapiens) (UniProt Q06124); experiment: Inhibition of SHP2 (unknown origin) using 3-o-methylfluorescein phosphatase substrate at 20 ug/ml by colorimetric assay
T6 sequence (whole entry): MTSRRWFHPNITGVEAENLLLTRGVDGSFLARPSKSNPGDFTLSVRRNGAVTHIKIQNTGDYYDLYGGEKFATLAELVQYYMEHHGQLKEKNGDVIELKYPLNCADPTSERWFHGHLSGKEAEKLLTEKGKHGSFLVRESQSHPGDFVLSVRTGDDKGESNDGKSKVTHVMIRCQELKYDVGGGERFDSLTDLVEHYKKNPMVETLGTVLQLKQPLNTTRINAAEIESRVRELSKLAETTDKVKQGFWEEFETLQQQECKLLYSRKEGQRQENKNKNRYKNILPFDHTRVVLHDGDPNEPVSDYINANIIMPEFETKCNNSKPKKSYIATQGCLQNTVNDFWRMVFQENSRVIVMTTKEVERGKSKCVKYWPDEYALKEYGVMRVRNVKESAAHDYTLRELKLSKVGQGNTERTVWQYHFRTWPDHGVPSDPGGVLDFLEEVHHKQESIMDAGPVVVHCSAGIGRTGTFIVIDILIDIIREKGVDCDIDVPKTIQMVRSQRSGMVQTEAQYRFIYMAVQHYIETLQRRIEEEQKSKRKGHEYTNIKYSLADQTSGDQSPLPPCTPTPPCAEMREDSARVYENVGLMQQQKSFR

[8] = target: T7, Tyrosine-protein phosphatase non-receptor type 11 (Homo sapiens, UniProt Q06124); experiment: Inhibition of SHP2 (unknown origin) using 3-o-methylfluorescein phosphatase substrate by colorimetric assay; in short: as §2
T7 sequence (Q06124 whole entry): T6 sequence (whole entry)

[9] = target: T8, Tyrosine-protein phosphatase non-receptor type 2 (Homo sapiens) (UniProt P17706); experiment: Inhibition of TCPTP (unknown origin) using pNPP as substrate at 20 ug/ml by colorimetric assay
T8 sequence (whole entry): T5 sequence (P17706 whole entry)

[10] = target: T4, Tyrosine-protein phosphatase non-receptor type 6; experiment: Inhibition of SHP1 (unknown origin) using 3-o-methylfluorescein phosphatase substrate by colorimetric assay; in short: as §2
Homo sapiens [11] = species: Homo sapiens; experiment: Selectivity ratio of IC50 for SHP2 (unknown origin) to IC50 for PTP1B (unknown origin)
Homo sapiens [12] = species: Homo sapiens; experiment: Selectivity ratio of IC50 for TCPTP (unknown origin) to IC50 for PTP1B (unknown origin)
Homo sapiens [13] = species: Homo sapiens; experiment: Selectivity ratio of IC50 for LAR (unknown origin) to IC50 for PTP1B (unknown origin)
[14] = target: T1, Tyrosine-protein phosphatase non-receptor type 1; experiment: Competitive inhibition of PTP1B (unknown origin) using pNPP as substrate by Lineweaver-Burk plot
In short: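 Kinetics in 100 µL of 50 mmol/L MOPS pH 6.5 with 30 nmol/L PTP1B, pNPP in 2-fold dilutions from 80 mmol/L, at several inhibitor concentrations. Ki taken from a linear replot of apparent Km/Vmax (slope of double-reciprocal plot) against [I].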

[15] = target: T2, Tyrosine-protein phosphatase non-receptor type 1 (Homo sapiens); experiment: Inhibition of PTP1B (unknown origin) expressed in CHO cells co-expressing human IRbeta assessed as increase in insulin-stimulated IRbeta phosphorylation at 3 to 30 uM after 1 hr by Western blotting analysis; format: cell-based
In short: (§3)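 CHO/hIR cells grown in F12 with 10% FBS, penicillin/streptomycin, 37 °C, 5% CO2. After 2 h serum starvation, compound for 1 h, then 10 nM insulin for 10 min. Lysates in SDS loading buffer run on 8% SDS-PAGE, blotted with anti-pTyr (PY20); β-actin as loading control.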

[16] = target: T2, Tyrosine-protein phosphatase non-receptor type 1 (Homo sapiens); experiment: Inhibition of PTP1B (unknown origin) expressed in CHO cells co-expressing human IRbeta assessed as increase in insulin-stimulated IRbeta phosphorylation at 90 uM after 1 hr by Western blotting analysis; format: cell-based; in short: as §3

T4 sequence (P29350 whole entry): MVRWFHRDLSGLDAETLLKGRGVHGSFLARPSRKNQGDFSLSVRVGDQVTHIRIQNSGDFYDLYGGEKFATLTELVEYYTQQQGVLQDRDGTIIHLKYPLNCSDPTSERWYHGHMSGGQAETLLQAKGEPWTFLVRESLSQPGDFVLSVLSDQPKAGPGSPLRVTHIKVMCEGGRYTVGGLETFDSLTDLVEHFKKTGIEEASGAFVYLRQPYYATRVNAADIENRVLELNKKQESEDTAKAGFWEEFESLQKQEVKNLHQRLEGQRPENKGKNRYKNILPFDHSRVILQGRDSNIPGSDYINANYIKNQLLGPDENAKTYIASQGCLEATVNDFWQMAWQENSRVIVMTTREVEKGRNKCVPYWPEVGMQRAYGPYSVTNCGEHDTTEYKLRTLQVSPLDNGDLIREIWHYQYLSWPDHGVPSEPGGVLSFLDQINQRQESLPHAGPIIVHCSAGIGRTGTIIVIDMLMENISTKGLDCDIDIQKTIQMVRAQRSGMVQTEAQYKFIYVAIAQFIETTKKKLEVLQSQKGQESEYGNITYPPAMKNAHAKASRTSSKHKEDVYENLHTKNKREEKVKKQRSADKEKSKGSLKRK
T3 sequence (P10586 whole entry): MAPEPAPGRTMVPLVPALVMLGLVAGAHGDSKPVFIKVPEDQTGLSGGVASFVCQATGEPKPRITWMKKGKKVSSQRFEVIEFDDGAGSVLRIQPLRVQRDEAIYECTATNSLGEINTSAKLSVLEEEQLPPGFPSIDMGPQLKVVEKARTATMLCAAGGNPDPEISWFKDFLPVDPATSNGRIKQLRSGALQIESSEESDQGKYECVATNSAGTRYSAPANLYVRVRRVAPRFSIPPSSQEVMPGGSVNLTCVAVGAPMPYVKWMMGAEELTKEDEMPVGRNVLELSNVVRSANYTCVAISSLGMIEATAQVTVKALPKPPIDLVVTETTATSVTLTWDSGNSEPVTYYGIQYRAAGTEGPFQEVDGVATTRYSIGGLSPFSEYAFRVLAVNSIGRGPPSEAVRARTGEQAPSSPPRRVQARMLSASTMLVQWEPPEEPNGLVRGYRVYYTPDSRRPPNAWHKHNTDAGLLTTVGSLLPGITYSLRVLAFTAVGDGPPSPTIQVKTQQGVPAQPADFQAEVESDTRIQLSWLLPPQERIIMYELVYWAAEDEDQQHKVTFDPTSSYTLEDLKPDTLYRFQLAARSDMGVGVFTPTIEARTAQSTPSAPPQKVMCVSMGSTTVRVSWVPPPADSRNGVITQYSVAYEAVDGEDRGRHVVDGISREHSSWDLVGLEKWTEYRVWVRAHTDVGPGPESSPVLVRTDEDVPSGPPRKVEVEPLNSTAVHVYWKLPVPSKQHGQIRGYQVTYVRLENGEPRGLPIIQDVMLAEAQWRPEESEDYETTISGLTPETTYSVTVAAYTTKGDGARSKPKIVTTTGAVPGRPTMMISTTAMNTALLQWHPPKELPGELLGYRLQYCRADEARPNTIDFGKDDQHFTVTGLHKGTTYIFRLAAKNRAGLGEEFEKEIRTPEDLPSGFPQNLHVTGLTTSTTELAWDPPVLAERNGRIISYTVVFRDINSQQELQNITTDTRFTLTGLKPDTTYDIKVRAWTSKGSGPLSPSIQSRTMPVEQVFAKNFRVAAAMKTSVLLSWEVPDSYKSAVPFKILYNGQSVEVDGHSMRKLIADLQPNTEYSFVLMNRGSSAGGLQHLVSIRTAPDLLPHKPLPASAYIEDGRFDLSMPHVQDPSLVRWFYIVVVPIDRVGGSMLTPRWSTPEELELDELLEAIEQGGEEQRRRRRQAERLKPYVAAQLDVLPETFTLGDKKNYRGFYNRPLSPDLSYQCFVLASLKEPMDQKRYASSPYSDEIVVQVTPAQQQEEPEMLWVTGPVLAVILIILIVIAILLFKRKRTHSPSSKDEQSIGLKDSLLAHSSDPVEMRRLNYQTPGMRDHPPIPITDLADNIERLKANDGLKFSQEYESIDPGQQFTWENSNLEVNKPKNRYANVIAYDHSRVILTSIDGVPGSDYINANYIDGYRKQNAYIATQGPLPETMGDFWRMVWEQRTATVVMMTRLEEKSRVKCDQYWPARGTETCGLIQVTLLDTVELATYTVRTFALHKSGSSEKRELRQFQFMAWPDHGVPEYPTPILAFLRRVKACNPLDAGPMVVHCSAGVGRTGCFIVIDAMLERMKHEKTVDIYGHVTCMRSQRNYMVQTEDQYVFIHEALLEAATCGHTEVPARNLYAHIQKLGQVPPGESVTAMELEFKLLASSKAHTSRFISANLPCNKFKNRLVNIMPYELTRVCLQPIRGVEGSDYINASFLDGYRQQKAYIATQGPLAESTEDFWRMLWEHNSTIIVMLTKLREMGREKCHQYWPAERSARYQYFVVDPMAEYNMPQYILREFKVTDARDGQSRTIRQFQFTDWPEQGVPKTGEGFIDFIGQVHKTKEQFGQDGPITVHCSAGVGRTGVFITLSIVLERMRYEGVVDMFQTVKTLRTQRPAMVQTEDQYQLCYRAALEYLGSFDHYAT

## COC(=O)c1cc(Cn2cc(C(=O)NCc3ccccc3)c(=O)c3cc(I)ccc32)ccc1OC
[1]
  IC50: > 34.3 µM

## O=C(NCc1ccccc1)c1cn(C2CC2)c2ccc(I)cc2c1=O
[2]
  inhibition: 6.1%

## O=C(/C=C(\O)C(=O)N1CCN(C(=O)/C(O)=C\C(=O)c2cccc(N(Cc3ccccc3)Cc3ccccc3)c2)CC1)c1cccc(N(Cc2ccccc2)Cc2ccccc2)c1
[1]
  IC50: 2.8 µM

## O=C(NCc1ccccc1)c1cn(Cc2ccccc2)c2ccc(I)cc2c1=O
[3]
  IC50: Not Active
[1]
  IC50: 28.1 µM
[4]
  inhibition: < 50%
[5]
  IC50: Not Active
[6]
  inhibition: < 50%
[7]
  inhibition: < 50%
[8]
  IC50: Not Active
[9]
  inhibition: < 50%
[2]
  inhibition: 61.8%
[10]
  IC50: Not Active

## O=C(NCc1ccccc1)c1cn(C2CC2)c2ccc(F)cc2c1=O
[2]
  inhibition: 0.2%

## O=C(OCc1ccccc1)c1cn(Cc2ccccc2)c2ccc(Cc3ccccc3)cc2c1=O
[2]
  inhibition: 0.1%

## O=C(O)/C(O)=C/C(=O)c1cccc(Cn2cc(C(=O)O)c(=O)c3cc(I)ccc32)c1
[3]
  IC50: Not Active
Homo sapiens [11]
  Ratio IC50: > 10
[1]
  IC50: 4.62 µM
[5]; read-out: IC50 (converted)
  IC50: 9.44 µM
Homo sapiens [12]
  Ratio IC50: 2
[6]
  inhibition: < 50%
[7]
  inhibition: < 50%
[8]
  IC50: Not Active
[10]; read-out: IC50 (converted)
  IC50: 9.82 µM
Homo sapiens [13]
  Ratio IC50: > 10

## CCOC(=O)/C(O)=C/C(=O)c1cccc(Cn2cc(C(=O)O)c(=O)c3cc(I)ccc32)c1
[3]
  IC50: Not Active
Homo sapiens [11]
  Ratio IC50: > 10
[1]
  IC50: 5.66 µM
[14]
  Ki: 1.33 µM
[15]
  Activity: inactive
[5]; read-out: IC50 (converted)
  IC50: 11.5 µM
Homo sapiens [12]
  Ratio IC50: 2
[6]
  inhibition: < 50%
[16]
  Activity: Active
[7]
  inhibition: < 50%
[8]
  IC50: Not Active
[10]; read-out: IC50 (converted)
  IC50: 12.4 µM
Homo sapiens [13]
  Ratio IC50: > 10

## O=C(NCc1ccc(F)cc1)c1cn(C2CC2)c2ccc(I)cc2c1=O
[2]
  inhibition: 3.3%

## COC(=O)c1cc(Cn2cc(C(=O)O)c(=O)c3cc(I)ccc32)ccc1OC
[1]
  IC50: > 40.5 µM

## O=C(OCc1ccc(F)cc1)c1cn(C2CC2)c2ccc(Cc3ccc(F)cc3)cc2c1=O
[1]
  IC50: 31.4 µM
[2]
  inhibition: 73%

## Nc1ccc2c(c1)c(=O)c(C(=O)O)cn2Cc1ccc(F)cc1
[2]
  inhibition: 12.4%

## COC(=O)c1c(O)cccc1OCCCNC(=O)c1cn(Cc2ccc(F)cc2)c2ccc([N+](=O)[O-])cc2c1=O
[3]
  IC50: Not Active
[1]
  IC50: 11.8 µM
[4]
  inhibition: < 50%
[5]
  IC50: Not Active
[6]
  inhibition: < 50%
[7]
  inhibition: < 50%
[8]
  IC50: Not Active
[9]
  inhibition: < 50%
[10]
  IC50: Not Active

## O=C(O)c1cn(C2CC2)c2ccc(Cc3ccccc3)cc2c1=O
[3]
  IC50: Not Active
[1]
  IC50: 23.5 µM
[4]
  inhibition: < 50%
[5]
  IC50: Not Active
[6]
  inhibition: < 50%
[7]
  inhibition: < 50%
[8]
  IC50: Not Active
[9]
  inhibition: < 50%
[2]
  inhibition: 87.5%
[10]
  IC50: Not Active

## O=C(NCc1ccccc1)c1cn(C2CC2)c2cc(F)ccc2c1=O
[2]
  inhibition: 7.4%

## COC(=O)c1c(O)cccc1OCCCNC(=O)c1cn(Cc2ccccc2)c2cc(F)ccc2c1=O
[1]
  IC50: 18.6 µM

## COC(=O)c1cc(Cn2cc(C(=O)O)c(=O)c3cc(I)ccc32)ccc1O
[3]
  IC50: Not Active
[1]
  IC50: 16.9 µM
[4]
  inhibition: < 50%
[5]
  IC50: Not Active
[6]
  inhibition: < 50%
[7]
  inhibition: < 50%
[8]
  IC50: Not Active
[9]
  inhibition: < 50%
[10]
  IC50: Not Active

## O=C(O)c1cn(C2CC2)c2ccc(N3CCN(Cc4ccccc4)CC3)cc2c1=O
[1]
  IC50: 22.8 µM
[2]
  inhibition: 62.3%

## O=C(O)c1cn(Cc2ccccc2)c2ccc(Cc3ccccc3)cc2c1=O
[2]
  inhibition: 15.1%

## O=C(O)c1cn(Cc2ccccc2)c2cc(F)ccc2c1=O
[2]
  inhibition: 0.7%

## O=C(OCc1ccccc1)c1cn(C2CC2)c2ccc(I)cc2c1=O
[1]
  IC50: 25.6 µM
[2]
  inhibition: 80.5%

## O=C(NCc1ccccc1)c1cn(Cc2ccccc2)c2ccc(F)cc2c1=O
[2]
  inhibition: 41.4%

## O=C(O)c1cn(C2CC2)c2ccc(I)cc2c1=O
[2]
  inhibition: 3.5%

## COC(=O)c1c(OCCCN2CCN(c3ccc4c(c3)c(=O)c(C(=O)O)cn4C3CC3)CC2)cccc1OCc1ccccc1
[1]
  IC50: 73.9 µM

## O=C(O)c1cn(C2CC2)c2ccc(F)cc2c1=O
[2]
  inhibition: 0.8%

## O=C(O)c1cn(Cc2ccccc2)c2ccc(F)cc2c1=O
[2]
  inhibition: 15.1%

## O=C(O)c1cn(Cc2ccc(F)cc2)c2ccc([N+](=O)[O-])cc2c1=O
[2]
  inhibition: 36.2%

## O=C(O)c1cn(Cc2ccccc2)c2ccc(I)cc2c1=O
[2]
  inhibition: 3.1%

## O=C(O)c1cn(C2CC2)c2ccc(Cc3ccc(F)cc3)cc2c1=O
[3]
  IC50: Not Active
[1]
  IC50: 36.5 µM
[4]
  inhibition: < 50%
[5]
  IC50: Not Active
[6]
  inhibition: < 50%
[7]
  inhibition: < 50%
[8]
  IC50: Not Active
[9]
  inhibition: < 50%
[2]
  inhibition: 71.1%
[10]
  IC50: Not Active
